Source: ChEMBL document CHEMBL2331513, “Trisubstituted Sulfonamides: a New Chemotype for Development of Potent and Selective CB2 Receptor Inverse Agonists” (ACS Med Chem Lett, 2013)
Calls of active or inactive are those of the source. The rule behind the calls is not given here.

Columns and labels:
Homo sapiens = species on record: Homo sapiens; test: Selectivity ratio of Ki for human CB1 receptor to Ki for human CB2 receptor
Procedure, shortened: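 Ki at CB1 and CB2 each determined by [3H]CP-55,940 competition binding; selectivity index computed as Ki(CB1)/Ki(CB2).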

Cannabinoid receptor 1 = Cannabinoid receptor 1 (Homo sapiens, UniProt P21554); test: biochemical; format: cell-based, CHO
Cannabinoid receptor 1, sequence (P21554 whole entry): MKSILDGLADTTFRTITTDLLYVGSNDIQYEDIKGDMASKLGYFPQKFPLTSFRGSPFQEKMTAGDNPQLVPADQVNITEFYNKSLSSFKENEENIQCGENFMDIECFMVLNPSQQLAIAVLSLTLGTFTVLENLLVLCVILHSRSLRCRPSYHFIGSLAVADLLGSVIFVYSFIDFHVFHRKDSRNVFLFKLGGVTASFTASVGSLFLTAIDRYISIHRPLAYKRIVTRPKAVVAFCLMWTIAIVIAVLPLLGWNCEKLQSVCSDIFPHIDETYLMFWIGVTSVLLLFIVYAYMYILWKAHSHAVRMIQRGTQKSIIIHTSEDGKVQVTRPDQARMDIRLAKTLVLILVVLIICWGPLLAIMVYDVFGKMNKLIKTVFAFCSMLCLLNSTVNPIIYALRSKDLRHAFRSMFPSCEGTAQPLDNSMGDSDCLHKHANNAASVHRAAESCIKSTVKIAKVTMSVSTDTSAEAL

Cannabinoid receptor 2 [1] = biological target: T1, Cannabinoid receptor 2 (Homo sapiens, UniProt P34972); test: Displacement of [3H]CP-55940 from human CB2 receptor expressed in CHO cell membranes after 1 hr by scintillation counting analysis
T1 sequence (P34972 whole entry): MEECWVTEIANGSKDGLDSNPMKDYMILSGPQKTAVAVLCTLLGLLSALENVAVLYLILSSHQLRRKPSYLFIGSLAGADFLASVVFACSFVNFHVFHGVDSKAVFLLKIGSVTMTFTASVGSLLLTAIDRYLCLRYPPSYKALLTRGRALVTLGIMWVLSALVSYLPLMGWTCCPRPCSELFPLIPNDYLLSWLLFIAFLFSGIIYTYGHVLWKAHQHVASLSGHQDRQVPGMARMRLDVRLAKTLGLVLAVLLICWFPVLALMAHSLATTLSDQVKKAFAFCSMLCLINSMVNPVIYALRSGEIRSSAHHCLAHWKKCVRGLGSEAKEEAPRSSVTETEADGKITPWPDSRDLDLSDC

Cannabinoid receptor 2 [2] = biological target: T1, Cannabinoid receptor 2; test: Inverse agonist activity at human CB2 receptor expressed in CHO cell membranes assessed as inhibition of forskolin-stimulated cAMP production after 45 mins by TR-FRET assay; format: functional, cell-based
Procedure, shortened: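 Functional cAMP readout by LANCE signal in CHO cells stably transfected with human CB2, tested across a concentration range; EC50 from concentration–response; means ± SEM of one representative experiment of two or more, run in duplicate or triplicate.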

Mus musculus = species on record: Mus musculus; test: Inhibition of RANKL/MCSF-induced osteoclastogenesis in C57BL/6 mouse BM-MNC after 7 days by TRAP staining-based inverted microscopic analysis; format: functional
Procedure, shortened: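 Mouse bone marrow mononuclear cells driven to osteoclasts with mouse RANKL plus M-CSF, compound or vehicle control added; osteoclast formation scored; triplicate, means ± SD.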

Cannabinoid receptor 2 [3] = biological target: T1, Cannabinoid receptor 2; test: Binding affinity to CB2 receptor (unknown origin)
Procedure, shortened: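 Radioligand competition binding at CB2 using [3H]CP-55,940 as the labelled ligand; Ki derived from displacement; means ± SEM of at least three experiments, each run in duplicate.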

[4] = Inhibition of RANKL/MCSF-induced osteoclastogenesis in C57BL/6 mouse BM-MNC at 5 uM after 7 days by TRAP staining-based inverted microscopic analysis relative to control; format: functional; set-up: scale not given: the % may be the effect or the level left
Procedure, shortened: (§1)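 Osteoclast formation assay using mouse bone marrow mononuclear cells stimulated with mouse RANKL plus M-CSF. Compounds were tested at 0.1, 1 and 5 μM, and inhibition was calculated relative to vehicle control. All experiments were run in triplicate and reported as mean ± standard deviation.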

PBMC = test: Cytotoxicity against human PBMC at 5 uM after 72 hrs by trypan blue assay; format: cell-based
[5] = Inhibition of RANKL/MCSF-induced osteoclastogenesis in C57BL/6 mouse BM-MNC at 1 uM after 7 days by TRAP staining-based inverted microscopic analysis relative to control; format: functional; set-up: scale not given: the % may be the effect or the level left; procedure, shortened: as §1
[6] = Inhibition of RANKL/MCSF-induced osteoclastogenesis in C57BL/6 mouse BM-MNC at 0.1 uM after 7 days by TRAP staining-based inverted microscopic analysis relative to control; format: functional; set-up: scale not given: the % may be the effect or the level left; procedure, shortened: as §1

Row | Ratio Ki (Homo sapiens) | Ki (Cannabinoid receptor 1) [nM] | Ki (Cannabinoid receptor 2 [1]) [nM] | Compound | other results
1 | 43 | 2300 | 53 | CCN(CC)c1ccc(CN(Cc2ccccc2)S(=O)(=O)c2ccc(C)cc2)cc1 | –
2 | – | – | 130 | C=CCc1ccc(CN(Cc2ccccc2)S(=O)(=O)c2ccc(C)cc2)cc1 | –
3 | 6 | 430 | 73 | CCN(CC)c1ccc(CN(Cc2ccccc2)S(=O)(=O)c2ccc(Cl)cc2)cc1 | –
4 | – | – | 130 | CCCc1ccc(CN(Cc2ccccc2)S(=O)(=O)c2ccc(C)cc2)cc1 | –
5 | – | – | 280 | CCCCc1ccc(CN(Cc2ccccc2)S(=O)(=O)c2ccc(C)cc2)cc1 | –
6 | – | – | 174 | Cc1ccc(S(=O)(=O)N(Cc2ccccc2)Cc2ccc(OC(C)C)cc2)cc1 | –
7 | 15 | 690 | 46 | CCN(CC)c1ccc(CN(Cc2ccccc2)S(=O)(=O)c2ccc(OC)cc2)cc1 | –
8 | 28 | 1300 | 44 | Cc1ccc(S(=O)(=O)N(Cc2ccccc2)Cc2ccc(N3CCCCC3)cc2)cc1 | –
9 | – | – | 140 | O=S(=O)(c1ccc(Cl)cc1)N(Cc1ccc(N2CCCCC2)cc1)c1ccccc1 | –
10 | – | – | 230 | CCOc1ccc(CN(Cc2ccccc2)S(=O)(=O)c2ccc(C)cc2)cc1 | –
11 | 9 | 930 | 102 | CCN(CC)c1ccc(CN(Cc2ccccc2)S(=O)(=O)c2ccc(F)cc2)cc1 | –
12 | – | – | 680 | Cc1ccc(S(=O)(=O)N(Cc2ccccc2)Cc2ccc(N(C)C)cc2)cc1 | –
13 | – | – | 230 | Cc1ccc(S(=O)(=O)N(Cc2ccccc2)Cc2ccc(C(C)C)cc2)cc1 | –
14 | – | – | 310 | Cc1ccc(S(=O)(=O)N(Cc2ccc(N3CCCCC3)cc2)c2ccccc2)cc1 | –
15 | 18 | 590 | 32 | COc1ccc(S(=O)(=O)N(Cc2ccc(N3CCCCC3)cc2)c2ccccc2)cc1 | EC50 (Cannabinoid receptor 2 [2]): 49 nM
16 | – | – | 120 | CCN(CC)c1ccc(CN(CCc2ccccc2)S(=O)(=O)c2ccc(C)cc2)cc1 | –

The next lines start with the molecule.

Row | Compound | Ratio Ki (Homo sapiens) | Ki (Cannabinoid receptor 1) [nM] | Ki (Cannabinoid receptor 2 [1]) [nM] | other results
17 | CCN(CC)c1ccc(CN(Cc2ccco2)S(=O)(=O)c2ccc(C(C)C)cc2)cc1 | 42 | 1300 | 31 | –
18 | CCN(CC)c1ccc(CN(Cc2ccccc2)S(=O)(=O)Cc2ccccc2)cc1 | – | – | 262 | –
19 | CCN(CC)c1ccc(CN(Cc2ccccc2)S(=O)(=O)c2ccc(NC(C)=O)cc2)cc1 | – | – | 470 | –
20 | CCN(CC)c1ccc(CN(Cc2ccccc2)S(=O)(=O)c2ccc(OC(C)C)cc2)cc1 | – | – | 94 | –
21 | CCN(CC)c1ccc(CN(C2CCCCC2)S(=O)(=O)c2ccc(C)cc2)cc1 | 12 | 210 | 18 | –
22 | CCN(CC)c1ccc(CN(c2ncc(C)s2)S(=O)(=O)c2ccc(OC)cc2)cc1 | 120 | 600 | 4 | EC50 (Cannabinoid receptor 2 [2]): 73 nM; Activity (Mus musculus): Active
23 | CCN(CC)c1ccc(CN(Cc2ccccc2)S(=O)(=O)c2ccc3ccccc3c2)cc1 | – | – | 190 | –
24 | CCN(CC)c1ccc(CN(C2CCCCC2)S(=O)(=O)c2ccc(OC)cc2)cc1 | 9 | 660 | 75 | –
25 | CCN(CC)c1ccc(CN(Cc2ccc(N(CC)CC)cc2)S(=O)(=O)c2ccc(C)cc2)cc1 | – | – | 540 | –
26 | CCN(CC)c1ccc(CN(Cc2cccs2)S(=O)(=O)c2ccc(C)cc2)cc1 | 44 | 610 | 14 | –
27 | CCN(CC)c1ccc(CN(Cc2ccco2)S(=O)(=O)c2ccc(OC)cc2)cc1 | 42 | 840 | 20 | –
28 | CCN(CC)c1ccc(CN(Cc2ccc(Cl)cc2)S(=O)(=O)c2ccc(C)cc2)cc1 | – | – | 210 | –
29 | CCN(CC)c1ccc(CN(c2ccccc2)S(=O)(=O)c2ccc(C(C)C)cc2)cc1 | 66 | 2000 | 30 | –
30 | CCN(CC)c1ccc(CN(Cc2ccccc2)S(=O)(=O)c2ccccc2)cc1 | – | – | 170 | –
31 | CCN(CC)c1ccc(CN(CC2CCCCC2)S(=O)(=O)c2ccc(C)cc2)cc1 | 16 | 560 | 34 | –
32 | CCN(CC)c1ccc(CNS(=O)(=O)c2ccc(C)cc2)cc1 | – | – | 3600 | –

Row | Compound | Ratio Ki (Homo sapiens) | Ki (Cannabinoid receptor 1) [nM] | Ki (Cannabinoid receptor 2 [1]) [nM] | other results
33 | Cc1ccc(S(=O)(=O)N(Cc2ccccc2)Cc2ccc(N(CCCl)CCCl)cc2)cc1 | – | – | 166 | –
34 | CCN(CC)c1ccc(CN(Cc2ccco2)S(=O)(=O)c2ccc(C)cc2)cc1 | 60 | 570 | 9.5 | –
35 | CCN(CC)c1ccc(CN(C2CCCC2)S(=O)(=O)c2ccc(C)cc2)cc1 | 14 | 500 | 36 | –
36 | C=CCN(Cc1ccc(N(CC)CC)cc1)S(=O)(=O)c1ccc(C)cc1 | 19 | 1250 | 66 | –
37 | Cc1ccc(S(=O)(=O)N(CCc2ccccc2)Cc2ccccc2)cc1 | – | – | – | Ki (Cannabinoid receptor 2 [3]): 750 nM
38 | CCN(CC)c1ccc(CN(Cc2ccccc2)Cc2ccccc2)cc1 | – | – | 150 | –
39 | CCN(CC)c1ccc(CN(Cc2ccccc2)S(=O)(=O)c2ccc(OC(F)(F)F)cc2)cc1 | – | – | 577 | –
40 | CCN(CC)c1ccc(CN(C2CCCCC2)S(=O)(=O)c2ccc(C(C)C)cc2)cc1 | 25 | 1400 | 55 | –
41 | CCN(CC)c1ccc(CN(Cc2ccccc2)S(=O)(=O)c2ccc(-c3ccccc3)cc2)cc1 | – | – | 166 | –
42 | CCN(CC)c1ccc(CN(Cc2ccccc2)S(=O)(=O)c2ccc(C(C)C)cc2)cc1 | 7 | 520 | 71 | –
43 | CCN(CC)c1ccc(CN(c2ccccc2)S(=O)(=O)c2ccc(OC)cc2)cc1 | 92 | 500 | 5.4 | EC50 (Cannabinoid receptor 2 [2]): 2.5 nM; Activity (Mus musculus): Active
44 | CCN(CC)c1ccc(CN(Cc2ccc(F)cc2)S(=O)(=O)c2ccc(C)cc2)cc1 | 20 | 2250 | 120 | –
45 | CCN(CC)c1ccc(CN(c2ncc(C)s2)S(=O)(=O)c2ccc(C)cc2)cc1 | 24 | 340 | 14 | –
46 | CCN(CC)c1ccc(CN(c2ccccc2)S(=O)(=O)c2ccc(C)cc2)cc1 | 15 | 81 | 5.5 | EC50 (Cannabinoid receptor 2 [2]): 8.2 nM; Activity [4]: 99.7%; Activity (PBMC): Non-toxic; Activity [5]: 83%; Activity [6]: 55%
47 | CCN(CC)c1ccc(CN(Cc2ccc(Cl)c(Cl)c2)S(=O)(=O)c2ccc(C)cc2)cc1 | – | – | 390 | –
